# Sampled rows, rich in hits. Any-hit rate of the full collection: about 3.6%.
# HIF act = HIF pathway transcriptional activation | U2OS HRE-luciferase reporter, luminescence; normalized: DMSO 0%, desferrioxamine 100% | activation, % at 7.5 µM (by protocol) | actives 0.32% (n = 300,000) | AID 1910;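 active = mean activation of at least 10% of the iron chelator positive control signal, with at least half of replicates also reaching 10%; inconclusive = mean and replicate majority disagree about reaching 10%; inactive = mean and most replicates under 10%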
# SKKanGAS inh = SKKanGAS growth inhibition; S. pyogenes SKKanGAS, kanamycin growth, BacTiter-Glo, 6 h; inhibition, % at 7.5 µM; actives 1.3% (n = 300,000); AID 1662;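 active = mean replicate score, as percent of positive control median, at least 50; inconclusive = mean below 50 but one replicate at or above 50; inactive = mean and every replicate below 50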;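 note: strain carries kanamycin resistance gene driven by streptokinase promoter and grows in 40 µg/ml kanamycin; loss of luminescence reflects streptokinase promoter inhibition or plain growth inhibition; 0% = median of DMSO wells and 100% = positive control at its reference dose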
# T cruzi inh = blocks replication of Trypanosoma cruzi; T. cruzi beta-gal in NIH3T3, luminescence, 90 h; actives 1.4% (n = 300,000); AID 1885; inhibition, % (concentration not given with the values);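 active = mean inhibition across valid replicates above about 55%, limit read from the data; inconclusive = mean below that limit but half or more replicates reach it; inactive = mean below it, under half of replicates reach it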;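 note: signal also drops with host cell toxicity which is not excluded here; 0% = plate median of DMSO wells and 100% = zero luminescence signal; higher percent means less beta-gal luminescence so fewer parasites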
#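 compound dosing = single 50 nL compound addition per well in DMSO | material = NIH/3T3 host cells with β-galactosidase reporter T. cruzi | input = 5,000 host fibroblasts per well | timing = ≥90 h infection period, 3 h prior cell attachment | read-out basis = percent inhibition of parasite-derived β-gal signal | detection = GalScreen β-gal luminescence, detergent lysis, 60 min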
# PfHsp90 set2 = inhibits growth of yeast expressing Plasmodium falciparum Hsp90; actives 0.32% (n = 310,000); AID 504621; S. cerevisiae expressing PfHsp90, BacTiter-Glo ATP, 48 h; yeast lacking PDR1 and PDR3 efflux regulators; inhibition, % at 9.4 µM;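 active = every replicate shows inhibition above about 80%, whatever the replicate mean, limit read from the data; inconclusive = mean inhibition reaches the set limit but some replicate falls short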;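 note: 0% = DMSO neutral controls and 100% = 20 µM radicicol positive controls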
# Beta apoptosis = beta cell apoptosis inhibition | INS-1E cytokine-induced death, ATP luminescence, 48 h; percent of positive-control rescue, neutral wells zero | protection from apoptosis, % (no concentration beside the values) | actives 0.8% (n = 300,000);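 active = Every replicate reaches about 75%, or at least half do and their mean reaches it too, limit read from the data; inconclusive = At least half of replicates reach the limit but their mean does not; inactive = Under half of replicates reach the limit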;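 note: 0% = cytokine-treated negative control wells and 100% = positive control rescue; higher means more ATP so stronger rescue from cytokine killing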
# CSC inhib = cancer stem cell inhibition | actives 1.1% (n = 300,000) | cancer stem cell-like cells viability, luminescence | inhibition, % at 7.5 µM; in the data active = inhibition above about 75%; inconclusive = no clear call, values can overlap the other calls; tested in HMLE shEcad cells
# The depositor's hits bear a star; u = inconclusive; x = no result shown.
SMILES,HIF act,SKKanGAS inh,T cruzi inh,PfHsp90 set2,Beta apoptosis,CSC inhib
COc1ccc(-c2nn(-c3ccccc3)cc2C(=O)N2CCN(S(=O)(=O)c3cccc(F)c3)CC2)cc1,0,13,29,105*,6,x
CCc1ccc2nc3nc(C)cc(C)c3c(N)c2c1,1,1,13,-3,26,-19
CCN(CC)S(=O)(=O)c1ccc(N2CCOCC2)c(NC(=O)c2cccc3ccccc23)c1,46*,3,29,-24,3,3
O=C1C=CC(=O)N1CCCCCCCCCCN1C(=O)C=CC1=O,x,x,x,107*,x,x
C[C@@H](CSc1ccc(Br)cc1)CN1CC[C@H](NC(=O)OCc2ccccc2)CCC1=O,x,x,x,-30,3,91*
Cc1c(C(=O)Nc2ccccn2)oc2c(Cl)cccc12,1,8,-7,-15,8,15
COc1cccc(-c2nnc(NC(=O)c3ccc(S(=O)(=O)N4CC(C)OC(C)C4)cc3)o2)c1 (stereo not drawn),1,93*,20,-10,x,19
CC(C)(C)C(=O)NC(=S)NNC(=O)c1ccc(Cl)cc1Cl,0,73*,15,38,30,18
N#C/C(=C(/O)c1ccco1)c1nc2ccccc2s1,6,2,-16,20,0,12
Cc1ccc(C(=O)N2CCCCC2)cc1NC1=C(Cl)C(=O)N(Cc2ccccc2)C1=O,x,x,x,4,x,x
NS(=O)(=O)c1ccc(NC2=CC(=O)C(=O)c3ccccc32)cc1,-5,14,9,-20,64,61
CC1CC(=O)Nc2ccccc2N1C(=O)CSc1nnnn1C (stereo not drawn),x,x,x,x,-5,-9
Cc1cc(C)nc(N2CCN(c3ccc(F)cc3)CC2)n1,0,-1,-6,7,x,x
CCCCCCCn1c(NC(=O)CC)nc2ccccc21,1,104*,51,-21,53,5
COCCNC(=S)N1CCN(c2nc(-c3ccccc3)cs2)CC1,0,12,4,-55,-3,-8
COc1ccc2nc(SCC(=O)Nc3ccc(S(=O)(=O)N4CCCC4)cc3)c(C#N)cc2c1,0,-4,28,x,16,8
Cc1ccc(-c2nn(-c3ccc(F)cc3)cc2C(=O)N2CCN(C3CCS(=O)(=O)C3)CC2)cc1 (stereo not drawn),x,x,x,-12,-8,-10
CCc1ccc(C(=O)CSC2=C(C#N)C(c3ccco3)C(C(C)=O)=C(C)N2)cc1 (stereo not drawn),1,19,47,x,110*,80*
CC(C)c1ccc(N2C(=O)/C(=C/N(C)C)SC2=S)cc1,0,86*,29,3,14,22
CCCCCc1cc(=O)oc2c(C(CCN3CCCC(C)C3)c3ccc(OC)cc3)c(OC)cc(OC)c12 (stereo not drawn),-1,-2,66*,5,109*,102*
O=C(NCC(c1cccnc1)N1CCN(c2ccccc2F)CC1)OCc1ccccc1 (stereo not drawn),0,-6,56*,4,4,20
COC(=O)c1[nH]c2cc(C)ccc2c1NC(=O)CN1CCCc2ccccc21,1,3,59*,0,-7,8
Cc1ccc(-c2ccc(CCC(=O)O)n2-c2cccc(C(=O)O)c2)cc1,1,2,-4,3,-5,3
COCCCNC(=O)Cn1nnc(-c2ccc(NC(=O)c3ccc(F)cc3)cc2)n1,1,-1,-3,16,-1,5
Cc1ccc2c(CNCc3ccccc3)cc(=O)oc2c1,4,18,2,33,x,60
c1ccc(OCCOCCN2CCc3ccccc3C2)cc1,0,-5,u,5,-9,8
Cc1cc(/C=N/N2CCN(C)CC2)c(C)n1-c1ccccc1F,0,0,67*,-22,-3,-1
O=C(NCc1cccs1)c1cc(-c2ccncc2)nc2ccc(Br)cc12,0,-7,55*,x,-1,10
CC(=O)Oc1c(Cl)cc(N(C(C)=O)S(=O)(=O)c2ccccc2)c2ccccc12,0,0,-11,x,95*,12
